From ChEMBL document CHEMBL1132372, “The opioid mu agonist/delta antagonist DIPP-NH(2)[Psi] produces a potent analgesic effect, no physical dependence, and less tolerance than morphine in rats” (J Med Chem, 1999) come the findings set out here.

Square brackets hold non-standard residues; d marks the D form. Peptide text beside a SMILES is read from it. NMeDmt = CN[C@@H](Cc1c(C)cc(O)cc1C)C(=O)O; Dmt = Cc1cc(O)cc(C)c1C[C@H](N)C(=O)O; Tic = O=C(O)[C@@H]1Cc2ccccc2CN1 Where only a bound is given, the exact number is not on record here.

For assay [1], the species on record is Mus musculus. Description: Compound was evaluated for its antagonist potency against delta agonist […] by MVD assay(mouse vas deferens). It counts as functional.
Assay [2] is filed under the species Mus musculus. Put plainly: Compound was evaluated for its antagonist potency against delta agonist deltorphin I, by MVD assay(mouse vas deferens). It counts as functional.
The species entered for assay [3] is Cavia porcellus. Description: Compound was evaluated for inhibition of electrically evoked contractions of the GPI (guinea pig ileum). The format is functional. Summed up: (§1)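 Inhibition of electrically evoked contractions of guinea pig ileum. Each preparation also run with a [Leu5]enkephalin standard dose-response curve, and test IC50 values normalised against it.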

For assay [4], the target named is Kappa-type opioid receptor (Cavia porcellus, UniProt P41144). Description: Binding affinity for Opioid receptor kappa 1 determined by displacement of [3H]U-69593 from guinea pig brain membranes. The arrangement: species or system Membrane. The gist of the method: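 Guinea pig brain membranes incubated 2 h at 0 °C with 0.80 nM [3H]U69,593. IC50 taken from log dose-displacement curves; Ki by Cheng-Prusoff using Kd 2.9 nM.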

The target in assay [5] is Mu-type opioid receptor (Rattus norvegicus, UniProt P33535). Description: Binding affinity for Opioid receptor mu 1 determined by displacing [3H]DAMGO from rat brain membrane binding sites.
For assay [6], the species on record is Cavia porcellus. Put plainly: Compound was evaluated for antagonist potency against mu receptor. agonist TAPP by GPI (guinea pig ileum) assay. The format is functional.
Assay [7] concerns the target Delta-type opioid receptor (Rattus norvegicus, UniProt P33533). Put plainly: Binding affinity for Opioid receptor delta 1 determined by displacing [3H]-DSLET from rat brain membrane binding sites.
The species entered for assay [8] is Rattus norvegicus. Put plainly: Analgesic Potency of compound in Comparison with Morphine evaluated by rat tail flick test. The format is functional.
The species named for assay [9] is Cavia porcellus. Description: Compound was evaluated for inhibition of electrically evoked contractions of the GPI (guinea pig ileum); PA=Partial agonist. It counts as functional. Summed up: as §1

Sequence of Kappa-type opioid receptor (P41144 whole entry): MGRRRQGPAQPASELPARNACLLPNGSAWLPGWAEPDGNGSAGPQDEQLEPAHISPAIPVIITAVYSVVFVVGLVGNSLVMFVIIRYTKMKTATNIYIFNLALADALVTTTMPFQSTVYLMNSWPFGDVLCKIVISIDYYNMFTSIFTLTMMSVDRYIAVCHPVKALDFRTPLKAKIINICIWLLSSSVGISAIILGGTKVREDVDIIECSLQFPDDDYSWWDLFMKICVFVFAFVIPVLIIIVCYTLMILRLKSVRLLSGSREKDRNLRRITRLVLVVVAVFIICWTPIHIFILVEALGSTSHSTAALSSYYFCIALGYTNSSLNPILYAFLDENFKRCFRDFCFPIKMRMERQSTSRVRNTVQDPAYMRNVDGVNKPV
Sequence of Mu-type opioid receptor (P33535 whole entry): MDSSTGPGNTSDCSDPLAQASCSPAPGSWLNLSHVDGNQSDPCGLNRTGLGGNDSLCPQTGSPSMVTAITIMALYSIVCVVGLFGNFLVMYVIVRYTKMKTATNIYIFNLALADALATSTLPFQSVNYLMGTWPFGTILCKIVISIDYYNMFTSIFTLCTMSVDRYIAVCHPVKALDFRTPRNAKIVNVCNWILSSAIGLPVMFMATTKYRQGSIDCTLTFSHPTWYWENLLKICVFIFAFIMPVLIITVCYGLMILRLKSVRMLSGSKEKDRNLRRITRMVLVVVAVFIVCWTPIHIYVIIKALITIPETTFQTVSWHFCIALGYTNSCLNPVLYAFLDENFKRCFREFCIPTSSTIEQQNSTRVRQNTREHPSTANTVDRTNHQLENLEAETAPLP
Sequence of Delta-type opioid receptor (P33533 whole entry): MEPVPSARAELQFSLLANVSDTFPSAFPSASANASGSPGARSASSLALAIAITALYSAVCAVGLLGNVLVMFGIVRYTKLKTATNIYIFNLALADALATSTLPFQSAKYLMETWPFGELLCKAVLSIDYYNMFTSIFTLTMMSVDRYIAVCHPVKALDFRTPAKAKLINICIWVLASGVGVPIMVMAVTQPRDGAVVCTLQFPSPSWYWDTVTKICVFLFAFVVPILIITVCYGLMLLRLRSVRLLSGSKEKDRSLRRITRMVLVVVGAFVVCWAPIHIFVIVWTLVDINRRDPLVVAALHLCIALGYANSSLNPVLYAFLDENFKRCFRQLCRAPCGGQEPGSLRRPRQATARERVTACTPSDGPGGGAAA

Regarding `Cc1cc(O)cc(C)c1C[C@H](N)C(=O)N1Cc2ccccc2CC1CN[C@@H](Cc1ccccc1)C(=O)N[C@@H](Cc1ccccc1)C(N)=O` (stereo partly drawn), the figures for the Ke in assay [1] and in assay [2] were 0.537 nM and 0.486 nM, respectively. In [3], this compound showed an IC50 of 7.71 nM. In assay [4], this compound gave an inhibition constant (Ki) above 1000 nM.
For the compound `Cc1cc(O)cc(C)c1C[C@H](N)C(=O)N1Cc2ccccc2C[C@H]1C(=O)N[C@@H](Cc1ccccc1)C(=O)N[C@@H](Cc1ccccc1)C(N)=O` (H-[Dmt][Tic]FF-NH2), the Ki in assay [4] was above 1000 nM.
Consider `CN[C@@H](Cc1c(C)cc(O)cc1C)C(=O)N1Cc2ccccc2CC1CN[C@@H](Cc1ccccc1)C(=O)N[C@@H](Cc1ccccc1)C(N)=O` (stereo partly drawn), for which the Ke in assay [1] was determined as 22.1 nM; in [6], 64.5 nM; in [2], 54.4 nM. Further, the figures for the inhibition constant Ki in assay [5], in assay [7] and in assay [4] were 76.2 nM, 61 nM and above 1000 nM, respectively.
In the case of `CN1CC[C@]23c4c5ccc(O)c4O[C@H]2[C@@H](O)C=C[C@H]3[C@H]1C5` [MORPHINE], the ED50 in assay [8] was 0.11 µg.
As to `CN[C@@H](Cc1c(C)cc(O)cc1C)C(=O)N1Cc2ccccc2C[C@H]1C(=O)N[C@@H](Cc1ccccc1)C(=O)N[C@@H](Cc1ccccc1)C(N)=O` (H-[NMeDmt][Tic]FF-NH2), the Ke in assay [1] is recorded as 0.235 nM; in [2], 0.233 nM. Also, the Ki was 4.08 nM in assay [5], 0.393 nM in [7] and above 1000 nM in [4]. Moreover, the IC50 entry in assay [9] is “Partial agonist”.
